Assay results taken from ChEMBL document CHEMBL3421533, “The Discovery of Orally Bioavailable Tyrosine Threonine Kinase (TTK) Inhibitors: 3-(4-(heterocyclyl)phenyl)-1H-indazole-5-carboxamides as Anticancer Agents” (J Med Chem, 2015).

Experiments:
MDA-MB-468 [1] = assay: Cytotoxicity against human MDA-MB-468 cells after 5 days by sulforhodamine B assay; format: functional
In short: (§1)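 Cancer lines were seeded at 800–6000 cells per well according to growth rate, 24 h before compound overlay. After culture, cells were fixed in situ and stained with sulforhodamine B. GI50 values were derived by curve fitting.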

[2] = target: Aurora kinase B/Inner centromere protein (Homo sapiens, UniProt Q96GD4); assay: Inhibition of AURKB/INCENP (unknown origin) preincubated for 15 mins prior to ATP addition by FRET-based homogenous assay; format: protein-complex assay
Aurora kinase B/Inner centromere protein, sequence (Q96GD4 whole entry): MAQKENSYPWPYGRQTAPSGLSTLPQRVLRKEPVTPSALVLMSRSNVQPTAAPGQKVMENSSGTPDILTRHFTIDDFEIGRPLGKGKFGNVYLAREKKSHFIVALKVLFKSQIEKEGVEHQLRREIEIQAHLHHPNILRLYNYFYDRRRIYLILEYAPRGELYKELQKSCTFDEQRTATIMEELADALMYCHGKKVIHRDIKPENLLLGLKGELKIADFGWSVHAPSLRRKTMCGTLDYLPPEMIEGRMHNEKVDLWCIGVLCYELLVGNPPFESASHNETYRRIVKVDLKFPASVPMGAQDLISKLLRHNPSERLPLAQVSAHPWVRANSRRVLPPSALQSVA
Aurora kinase B/Inner centromere protein, sequence (Q9NQS7 whole entry, further chain): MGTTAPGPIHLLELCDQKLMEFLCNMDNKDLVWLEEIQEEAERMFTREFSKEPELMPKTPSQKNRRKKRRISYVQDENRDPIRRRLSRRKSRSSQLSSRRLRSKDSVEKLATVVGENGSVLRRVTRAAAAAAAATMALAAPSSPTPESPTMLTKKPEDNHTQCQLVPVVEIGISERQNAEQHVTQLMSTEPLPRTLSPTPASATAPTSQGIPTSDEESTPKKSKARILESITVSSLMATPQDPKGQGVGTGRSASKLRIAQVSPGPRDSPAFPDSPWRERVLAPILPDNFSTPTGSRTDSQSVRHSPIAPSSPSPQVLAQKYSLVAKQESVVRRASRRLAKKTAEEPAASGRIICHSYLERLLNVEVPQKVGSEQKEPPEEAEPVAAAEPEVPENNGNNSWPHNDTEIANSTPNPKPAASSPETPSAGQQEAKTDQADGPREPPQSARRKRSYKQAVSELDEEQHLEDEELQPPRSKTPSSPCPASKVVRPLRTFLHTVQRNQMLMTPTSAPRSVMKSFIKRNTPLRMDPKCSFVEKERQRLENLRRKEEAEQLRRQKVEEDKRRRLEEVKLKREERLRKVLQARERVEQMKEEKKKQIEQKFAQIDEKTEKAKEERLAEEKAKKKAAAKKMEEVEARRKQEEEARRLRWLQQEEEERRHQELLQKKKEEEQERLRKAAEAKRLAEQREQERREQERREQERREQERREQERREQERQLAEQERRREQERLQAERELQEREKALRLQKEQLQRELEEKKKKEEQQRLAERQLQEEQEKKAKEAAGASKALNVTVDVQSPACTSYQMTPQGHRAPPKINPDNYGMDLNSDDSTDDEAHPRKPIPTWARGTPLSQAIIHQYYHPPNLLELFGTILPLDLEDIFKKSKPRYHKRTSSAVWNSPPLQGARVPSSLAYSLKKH
In short: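 The enzyme was AURKB/INCENP in a FRET-based homogeneous assay run to kit specifications, with ATP at 128 μM. […] Each IC50 came from a single determination, reported with its standard fitting error.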

[3] = Half life in rat liver microsomes at 1 uM by LC-MS analysis; format: ADME; conditions: liver microsomes
[4] = AUCinfinity in Sprague-Dawley rat at 1 mg/kg, iv by LC-MS/MS analysis; format: ADME, organism-based; design: time infinity, dose 1 mg/kg, route intravenous; conditions: plasma
[5] = AUCinfinity in Sprague-Dawley rat at 5 mg/kg, po by LC-MS/MS analysis; format: ADME, organism-based; design: time infinity, dose 5 mg/kg, route oral; conditions: plasma
[6] = Toxicity in po dosed athymic CD1 nude mouse assessed as body weight loss in excess 20% and deemed moribund administered as qd for 21 days measured 3 times per week during compound dosing; format: organism-based; conditions: in vivo
[7] = Antitumor activity against human HCT116 cells xenografted in athymic CD1 nude mouse assessed as tumor growth inhibition at 35 mg/kg, po qd administered for 21 days measured 3 times per week during compound dosing relative to vehicle-treated control; format: functional; conditions: HCT-116, 504 h, read-out: TGI
In short: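 HCT116 cells (5 million) were injected subcutaneously into the right flank of 6–8 week old female athymic CD-1 nude mice. At a mean tumor volume of 80–120 mm³, mice were randomized (n = 8). Tumors were measured three times weekly, volume x²y/2, and TGI was taken against vehicle.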

MDA-MB-468 [8] = assay: Antitumor activity against human MDA-MB-468 cells xenografted in CB-17 SCID mouse assessed as tumor growth inhibition at 30 mg/kg, po qd administered for 21 days measured 3 times per week during compound dosing relative to vehicle-treated control; format: functional; conditions: MDA-MB-468, 504 h, read-out: TGI
In short: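 Groups (n = 5) were randomized at a mean tumor volume of 80–120 mm³. Oral daily dosing for 21 days in 10% NMP/40% PEG400/50% DI water, top dose 30 mg/kg. Tumors were measured three times weekly, volume x²y/2, and TGI was computed against vehicle.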

[9] = target: Mast/stem cell growth factor receptor Kit (Homo sapiens, UniProt P10721); assay: Inhibition of human cKit by millipore radiometric assay
Mast/stem cell growth factor receptor Kit, sequence (P10721 whole entry): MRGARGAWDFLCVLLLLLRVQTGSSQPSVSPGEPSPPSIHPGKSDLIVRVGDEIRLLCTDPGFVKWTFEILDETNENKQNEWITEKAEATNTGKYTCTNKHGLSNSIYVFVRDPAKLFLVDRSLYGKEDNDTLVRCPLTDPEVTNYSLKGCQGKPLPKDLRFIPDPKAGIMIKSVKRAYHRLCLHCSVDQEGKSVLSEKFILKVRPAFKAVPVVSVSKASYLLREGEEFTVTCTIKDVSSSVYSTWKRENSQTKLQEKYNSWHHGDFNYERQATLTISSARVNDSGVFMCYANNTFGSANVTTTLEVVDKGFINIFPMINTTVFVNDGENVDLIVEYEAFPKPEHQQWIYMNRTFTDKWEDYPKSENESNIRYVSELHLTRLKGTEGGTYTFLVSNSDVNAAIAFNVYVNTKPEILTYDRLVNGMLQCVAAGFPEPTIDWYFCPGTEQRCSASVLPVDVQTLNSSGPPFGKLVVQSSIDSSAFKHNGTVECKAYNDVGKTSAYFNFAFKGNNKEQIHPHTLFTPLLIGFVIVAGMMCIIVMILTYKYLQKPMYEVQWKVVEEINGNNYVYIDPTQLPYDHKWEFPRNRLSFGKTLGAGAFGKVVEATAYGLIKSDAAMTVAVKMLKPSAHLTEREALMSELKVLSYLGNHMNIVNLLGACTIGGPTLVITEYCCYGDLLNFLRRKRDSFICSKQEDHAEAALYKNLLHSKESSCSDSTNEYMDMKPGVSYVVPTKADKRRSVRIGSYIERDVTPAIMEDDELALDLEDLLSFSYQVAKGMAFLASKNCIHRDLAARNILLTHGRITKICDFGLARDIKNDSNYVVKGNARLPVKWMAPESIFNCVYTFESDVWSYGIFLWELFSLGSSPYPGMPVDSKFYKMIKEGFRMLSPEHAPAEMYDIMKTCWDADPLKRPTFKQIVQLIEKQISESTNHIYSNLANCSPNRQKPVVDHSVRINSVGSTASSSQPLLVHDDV
In short: (§2)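 Radiometric profiling against a 278-kinase panel was done with ATP at Km. Half-maximal inhibitory concentrations were then determined for the kinases most inhibited.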

[10] = target: Proto-oncogene tyrosine-protein kinase receptor Ret (Homo sapiens, UniProt P07949, V804M); assay: Inhibition of human Ret V804M mutant by millipore radiometric assay; in short: as §2
Proto-oncogene tyrosine-protein kinase receptor Ret, sequence (P07949 29-1114 V804M limits assumed): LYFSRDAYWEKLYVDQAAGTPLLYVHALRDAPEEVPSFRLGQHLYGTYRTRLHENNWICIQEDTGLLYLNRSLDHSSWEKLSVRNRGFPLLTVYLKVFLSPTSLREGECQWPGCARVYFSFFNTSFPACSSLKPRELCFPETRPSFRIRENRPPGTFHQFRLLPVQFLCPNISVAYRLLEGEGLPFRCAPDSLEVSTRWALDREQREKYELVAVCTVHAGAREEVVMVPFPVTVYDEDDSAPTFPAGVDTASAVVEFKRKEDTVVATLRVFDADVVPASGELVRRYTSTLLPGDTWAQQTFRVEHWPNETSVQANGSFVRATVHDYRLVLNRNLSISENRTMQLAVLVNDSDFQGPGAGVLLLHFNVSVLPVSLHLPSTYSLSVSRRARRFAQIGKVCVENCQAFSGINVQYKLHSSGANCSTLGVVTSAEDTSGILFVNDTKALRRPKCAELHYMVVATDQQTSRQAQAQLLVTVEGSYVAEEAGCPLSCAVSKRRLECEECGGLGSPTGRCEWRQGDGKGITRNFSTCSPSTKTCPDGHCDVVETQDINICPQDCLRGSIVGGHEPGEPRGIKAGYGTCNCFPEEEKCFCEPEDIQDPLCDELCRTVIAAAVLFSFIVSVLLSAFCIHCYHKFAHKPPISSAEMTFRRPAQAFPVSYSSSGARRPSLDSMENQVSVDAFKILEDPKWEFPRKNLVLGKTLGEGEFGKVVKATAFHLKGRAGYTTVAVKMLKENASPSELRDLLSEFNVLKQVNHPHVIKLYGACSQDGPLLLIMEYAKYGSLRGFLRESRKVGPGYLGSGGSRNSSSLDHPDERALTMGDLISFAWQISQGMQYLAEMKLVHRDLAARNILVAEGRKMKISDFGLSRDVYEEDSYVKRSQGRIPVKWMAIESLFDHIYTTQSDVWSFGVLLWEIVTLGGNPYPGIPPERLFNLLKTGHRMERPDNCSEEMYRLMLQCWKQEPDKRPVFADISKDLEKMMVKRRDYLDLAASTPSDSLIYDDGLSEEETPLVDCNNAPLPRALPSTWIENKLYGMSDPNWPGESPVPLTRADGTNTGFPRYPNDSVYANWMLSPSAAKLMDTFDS

[11] = target: Mitogen-activated protein kinase 1 (Homo sapiens, UniProt P28482); assay: Inhibition of human MAPK1 by millipore radiometric assay; in short: as §2
Mitogen-activated protein kinase 1, sequence (P28482 whole entry): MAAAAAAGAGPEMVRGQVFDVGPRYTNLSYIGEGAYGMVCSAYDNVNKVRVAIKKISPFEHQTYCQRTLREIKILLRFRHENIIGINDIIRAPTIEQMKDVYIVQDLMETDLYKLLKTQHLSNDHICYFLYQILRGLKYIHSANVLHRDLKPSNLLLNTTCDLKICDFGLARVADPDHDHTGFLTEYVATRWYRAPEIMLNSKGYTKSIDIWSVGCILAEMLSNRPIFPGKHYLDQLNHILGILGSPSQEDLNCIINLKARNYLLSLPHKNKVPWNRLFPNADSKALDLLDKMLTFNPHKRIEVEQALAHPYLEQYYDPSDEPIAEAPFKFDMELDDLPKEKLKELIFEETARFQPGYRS

[12] = target: Serine/threonine-protein kinase PLK4 (Homo sapiens, UniProt O00444); assay: Inhibition of PLK4 (unknown origin) by indirect ELISA detection system
Serine/threonine-protein kinase PLK4, sequence (O00444 whole entry): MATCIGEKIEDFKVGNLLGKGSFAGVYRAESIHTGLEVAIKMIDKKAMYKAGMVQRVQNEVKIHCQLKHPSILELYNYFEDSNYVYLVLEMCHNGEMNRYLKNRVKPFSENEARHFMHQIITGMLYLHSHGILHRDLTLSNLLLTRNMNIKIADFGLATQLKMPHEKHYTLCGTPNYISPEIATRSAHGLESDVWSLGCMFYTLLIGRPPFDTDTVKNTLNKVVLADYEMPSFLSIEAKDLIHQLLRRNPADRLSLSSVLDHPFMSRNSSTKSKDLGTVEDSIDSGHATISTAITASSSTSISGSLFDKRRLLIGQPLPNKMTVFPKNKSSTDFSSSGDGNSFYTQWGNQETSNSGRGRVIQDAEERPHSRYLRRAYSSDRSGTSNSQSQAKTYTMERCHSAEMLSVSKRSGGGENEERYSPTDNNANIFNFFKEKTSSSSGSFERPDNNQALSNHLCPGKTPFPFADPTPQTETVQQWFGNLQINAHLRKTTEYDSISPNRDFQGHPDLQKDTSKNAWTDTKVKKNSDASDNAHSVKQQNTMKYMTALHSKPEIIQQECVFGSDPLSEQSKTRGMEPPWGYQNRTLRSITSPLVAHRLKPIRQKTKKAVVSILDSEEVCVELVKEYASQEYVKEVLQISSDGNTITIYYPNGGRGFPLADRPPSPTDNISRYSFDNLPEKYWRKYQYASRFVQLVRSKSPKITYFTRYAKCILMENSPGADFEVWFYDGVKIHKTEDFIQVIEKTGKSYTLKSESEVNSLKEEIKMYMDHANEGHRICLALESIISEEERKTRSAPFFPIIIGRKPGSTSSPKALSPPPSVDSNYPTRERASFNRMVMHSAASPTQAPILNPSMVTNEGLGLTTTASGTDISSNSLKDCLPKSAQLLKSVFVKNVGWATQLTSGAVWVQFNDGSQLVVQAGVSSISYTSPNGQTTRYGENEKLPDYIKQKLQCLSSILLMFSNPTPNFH

Aurora kinase A = target: T1, Aurora kinase A (Homo sapiens, UniProt O14965); assay: Inhibition of AURKA (unknown origin) transfected in human HCT116 cells after 4 hrs by near infrared imager analysis; format: cell-based, HCT-116
T1 sequence (O14965 whole entry): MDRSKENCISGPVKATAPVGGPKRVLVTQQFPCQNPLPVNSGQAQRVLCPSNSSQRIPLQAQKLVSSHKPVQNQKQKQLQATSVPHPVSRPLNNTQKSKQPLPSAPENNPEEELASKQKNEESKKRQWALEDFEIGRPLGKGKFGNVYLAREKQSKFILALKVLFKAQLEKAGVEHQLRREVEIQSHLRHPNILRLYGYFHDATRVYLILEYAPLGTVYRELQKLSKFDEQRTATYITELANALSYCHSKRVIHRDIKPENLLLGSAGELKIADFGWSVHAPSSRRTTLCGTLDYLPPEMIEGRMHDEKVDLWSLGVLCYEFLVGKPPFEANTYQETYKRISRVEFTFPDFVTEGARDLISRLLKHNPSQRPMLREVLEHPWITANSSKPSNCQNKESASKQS
In short: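 HCT116 cells transfected with wild-type TTK were arrested with nocodazole (200 ng/mL, 17 h). They were pretreated with MG132 (15 μM, 30 min), then exposed to compound or DMSO for 4 h. Blots were probed for phospho-TTK (Thr12/Ser15), phospho-Aurora A (Thr288)/B (Thr232), TTK and GAPDH. Bands were quantified by near-infrared imaging, and EC50 was fitted.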

MCF7 = assay: Cytotoxicity against human MCF7 cells after 5 days by sulforhodamine B assay; format: functional; conditions: MCF7, 120 h; in short: as §1
DU-145 = assay: Cytotoxicity against human DU145 cells after 5 days by sulforhodamine B assay; format: functional; conditions: DU-145, 120 h; in short: as §1
SK-MEL-5 = assay: Cytotoxicity against human SK-MEL-5 cells after 5 days by sulforhodamine B assay; format: functional; conditions: SK-MEL-5, 120 h; in short: as §1
A549 = assay: Cytotoxicity against human A549 cells after 5 days by sulforhodamine B assay; format: functional; conditions: A549, 120 h; in short: as §1
HCT-116 = assay: Induction of chromosome segregation defect in human HCT116 cells assessed as anaphase and telophase cells with lagging chromosomes at 100 nM incubated for 6 hrs post double thymidine block by DAPI staining-based immunofluorescence microscopic analysis (reference value: 19 +/- 2%); format: functional

`O=C(N[C@@H](c1ccccn1)C1CC1)c1ccc2[nH]nc(-c3ccc(N4[C@H]5CC[C@H]4CC(O)C5)cc3)c2c1` (stereo in doubt; 75) gave a GI50 (MDA-MB-468 [1]) of 36 nM, an IC50 [2] of 1300 nM and a half-life at 1 µM [3] of over 1 h. For the same compound, the AUC(0-inf) [4] was 250 ng·h/mL, the AUC(0-inf) [5] was 550 ng·h/mL and the MTD at 504 h [6] was 35 mg/kg. It also gave an inhibition in vivo at 35 mg/kg [7] of 77%, an inhibition in vivo at 30 mg/kg (MDA-MB-468 [8]) of 98% and an IC50 [9] of over 30000 nM. The IC50 [10] was 280 nM, the IC50 [11] was 320 nM and the IC50 [12] was 130 nM. It also gave an EC50 (Aurora kinase A) of over 6000 nM, a GI50 (MCF7) of 15 nM and a GI50 (DU-145) of 17 nM. For the same compound, the GI50 (SK-MEL-5) was 20 nM, the GI50 (A549) was 24 nM and the Activity (HCT-116) was 61%.
